Measured values taken from ChEMBL document CHEMBL1121566, “Synthesis and aldose reductase inhibitory activity of 7-sulfamoylxanthone-2-carboxylic acids” (J Med Chem, 1980).
Active and inactive are the calls of the source. The calls are words filed in the database; no cut-off is given here.

Experiments:
[1] = target: Aldo-keto reductase family 1 member B1 (Oryctolagus cuniculus) (UniProt P15122); assay: Antiallergic agent with Aldose reductase Inhibitory Activity at 10E-5 M concentration
How it was run: (§1)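 Enzyme was from frozen rabbit lenses, homogenized in water and spun at 10000g. The 50–75% ammonium sulfate fraction was dissolved in 0.05 M NaCl. The assay used 0.067 M phosphate pH 6.0 and 2 × 10^-5 M NADPH, and was started with 5 × 10^-4 M D,L-glyceraldehyde (final). NADPH loss was followed at 340 nm for 2 min at 37 °C. Inhibitors were dissolved in minimal 0.1 N NaOH and diluted with water.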

[2] = target: Aldo-keto reductase family 1 member B1 (Oryctolagus cuniculus) (UniProt P15122); assay: Antiallergic agent with Aldose reductase Inhibitory Activity at 10E-6 M concentration; how it was run: as §1
[3] = system: Aldose reductase (Oryctolagus cuniculus); assay: In vitro inhibitory activity towards rabbit lens aldose reductase; Active
[4] = target: Aldo-keto reductase family 1 member B1 (Oryctolagus cuniculus) (UniProt P15122); assay: Percent inhibition of rabbit lens aldose reductase in vitro at 10E-4 M concentration; how it was run: as §1

In the case of `CN(CCO)S(=O)(=O)c1ccc2oc3ccc(C(=O)O)cc3c(=O)c2c1`, the inhibition [1] is reported as 96%, the inhibition [2] is reported as 83% and the inhibition [3] is reported as “Active”. It also gave an inhibition [4] of 100%.
Work on `O=C(O)c1ccc2oc3ccc(S(=O)(=O)O)cc3c(=O)c2c1` yielded an inhibition [1] of 43%, an inhibition [2] of 0% and an inhibition [4] of 70%.
`O=C(O)c1ccc2oc3ccc(S(=O)(=O)CCO)cc3c(=O)c2c1` gave an inhibition [1] of 77%, an inhibition [2] of 50% and an inhibition [4] of 96%.
Compound `O=C(O)c1ccc2oc3ccc(S(=O)(=O)N4CCCC4)cc3c(=O)c2c1` has an inhibition [1] of 46%, an inhibition [2] of 0% and an inhibition [4] of 85%.
In the case of `CC(C)CN(C)S(=O)(=O)c1ccc2oc3ccc(C(=O)O)cc3c(=O)c2c1`, the inhibition [1] is reported as 75%, the inhibition [2] is reported as 25% and the inhibition [4] is reported as 95%.
`CC(C)NS(=O)(=O)c1ccc2oc3ccc(C(=O)O)cc3c(=O)c2c1` was tested, and the inhibition [1] was 30%, the inhibition [2] was 0% and the inhibition [4] was 72%.
`NS(=O)(=O)c1ccc2oc3ccc(C(=O)O)cc3c(=O)c2c1` was tested, and the inhibition [1] was 20%, the inhibition [2] was 10% and the inhibition [4] was 70%.
`O=C(O)c1ccc2oc3ccc(SCCO)cc3c(=O)c2c1` was tested, and the inhibition [1] was 65%, the inhibition [2] was 7% and the inhibition [4] was 93%.
For `COC(C)c1ccc2oc3ccc(C(=O)O)cc3c(=O)c2c1` (stereo not given), the inhibition [1] was 6%, the inhibition [2] was 0% and the inhibition [4] was 70%.
With `C[S+]([O-])c1ccc2oc3ccc(C(=O)O)cc3c(=O)c2c1` (stereo not given) the inhibition [1] was 20%, the inhibition [2] was 0% and the inhibition [4] was 63%.
`CN(C)S(=O)(=O)c1ccc2oc3ccc(C(=O)O)cc3c(=O)c2c1` was tested, and the inhibition [1] was 87%, the inhibition [2] was 67% and the inhibition [3] was “Active”. For the same compound, the inhibition [4] was 94%.
Compound `O=C(O)c1ccc2oc3ccccc3c(=O)c2c1` has an inhibition [1] of 10%, an inhibition [2] of 0% and an inhibition [4] of 20%.
In the case of `CCN(C)S(=O)(=O)c1ccc2oc3ccc(C(=O)O)cc3c(=O)c2c1`, the inhibition [1] is reported as 81%, the inhibition [2] is reported as 23% and the inhibition [4] is reported as 92%.
Compound `CC(C)N(C)S(=O)(=O)c1ccc2oc3ccc(C(=O)O)cc3c(=O)c2c1` has an inhibition [1] of 69%, an inhibition [2] of 17% and an inhibition [4] of 89%.
In the case of `CC(O)c1ccc2oc3ccc(C(=O)O)cc3c(=O)c2c1` (stereo not given), the inhibition [1] is reported as 10%, the inhibition [2] is reported as 10% and the inhibition [4] is reported as 50%.
For `O=C(O)c1ccc2oc3ccc(S(=O)(=O)N4CCOCC4)cc3c(=O)c2c1`, the inhibition [1] was 6%, the inhibition [2] was 0% and the inhibition [4] was 76%.
In the case of `O=c1c(O)c(-c2ccc(O)c(O)c2)oc2cc(O)cc(O)c12`, the inhibition [1] is reported as 52% and the inhibition [2] is reported as 9%.
With `O=C(O)c1ccc2oc3ccc(S(=O)(=O)N(CCO)CCO)cc3c(=O)c2c1` the inhibition [1] was 49%, the inhibition [2] was 2% and the inhibition [4] was 89%.
`O=C(O)c1ccc2oc3ccc([S+]([O-])CCO)cc3c(=O)c2c1` (stereo not given) was tested, and the inhibition [1] was 50%, the inhibition [2] was 17% and the inhibition [4] was 87%.
In the case of `O=C(O)c1ccc2oc3ccc(S(=O)(=O)NCCO)cc3c(=O)c2c1`, the inhibition [1] is reported as 38%, the inhibition [2] is reported as 0% and the inhibition [4] is reported as 79%.
`CNS(=O)(=O)c1ccc2oc3ccc(C(=O)O)cc3c(=O)c2c1` was tested, and the inhibition [1] was 40%, the inhibition [2] was 25% and the inhibition [4] was 75%.
`O=C(O)c1ccc2oc3ccc(OCC(O)CO)cc3c(=O)c2c1` (stereo not given) gave an inhibition [1] of 46%, an inhibition [2] of 8% and an inhibition [4] of 88%.
Work on `COCC[S+]([O-])c1ccc2oc3ccc(C(=O)O)cc3c(=O)c2c1` (stereo not given) yielded an inhibition [1] of 12%, an inhibition [2] of 4% and an inhibition [4] of 65%.
